# Data reported in publication PMC6407616 (Molecular cell, 2018).
# Positions count from the first letter of the chain named. Names and notes keep the numbering of the source.
# T1: ZMET2 (Zea mays, UniProt Q9AXT8)
# T1 sequence (Q9AXT8 1-912): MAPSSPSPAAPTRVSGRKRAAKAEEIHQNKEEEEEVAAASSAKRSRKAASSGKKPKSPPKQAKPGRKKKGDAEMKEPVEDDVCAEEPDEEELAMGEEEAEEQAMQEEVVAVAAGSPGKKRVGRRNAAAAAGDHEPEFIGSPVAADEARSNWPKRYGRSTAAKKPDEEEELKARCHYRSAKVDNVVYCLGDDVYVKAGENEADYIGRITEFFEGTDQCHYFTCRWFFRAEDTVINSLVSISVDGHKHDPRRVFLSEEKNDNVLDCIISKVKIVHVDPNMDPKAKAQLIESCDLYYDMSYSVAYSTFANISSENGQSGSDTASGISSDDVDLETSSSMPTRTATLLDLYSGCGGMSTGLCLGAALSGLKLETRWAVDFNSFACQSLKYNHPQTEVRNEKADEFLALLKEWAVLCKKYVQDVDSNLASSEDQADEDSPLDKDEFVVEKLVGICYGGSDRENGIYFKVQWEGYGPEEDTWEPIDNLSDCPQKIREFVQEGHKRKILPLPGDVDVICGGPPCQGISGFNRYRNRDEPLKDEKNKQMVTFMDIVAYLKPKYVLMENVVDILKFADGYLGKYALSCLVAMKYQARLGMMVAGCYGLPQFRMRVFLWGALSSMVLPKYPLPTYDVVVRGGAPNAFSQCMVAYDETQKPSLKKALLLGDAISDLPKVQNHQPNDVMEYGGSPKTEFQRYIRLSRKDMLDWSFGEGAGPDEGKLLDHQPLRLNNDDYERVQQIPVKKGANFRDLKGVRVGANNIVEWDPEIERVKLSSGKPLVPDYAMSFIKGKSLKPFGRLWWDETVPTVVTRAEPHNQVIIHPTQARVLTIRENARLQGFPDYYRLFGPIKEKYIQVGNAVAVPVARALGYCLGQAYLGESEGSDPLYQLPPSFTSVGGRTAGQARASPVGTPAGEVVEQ
# B1: ZMET2: full-length recombinant maintenance DNA methyltransferase from Zea mays (protein)
# chain: T1 sequence (Q9AXT8 1-912)
# modifications: left off: 6xHis, N-terminal, cleaved | SUMO, N-terminal, state not stated
# B2: BAHx: ZMET2 mutated in the aromatic cage of the BAH domain (W224L) (protein)
# chain: T1 sequence (Q9AXT8 1-912) with W224L
# modifications: left off: 6xHis, N-terminal, cleaved | SUMO, N-terminal, state not stated
# B3: CDx: ZMET2 mutated in the aromatic cage of the CD (F441A) (protein)
# chain: T1 sequence (Q9AXT8 1-912) with F441A
# modifications: left off: 6xHis, N-terminal, cleaved | SUMO, N-terminal, state not stated
# B4: 38 bp unmethylated duplex (dsDNA)
# DNA 1: AACGCAGCATGCGCTGCTAGCGCAGCTAGCGCTGCATG
# DNA 2: CATGCAGCGCTAGCTGCGCTAGCAGCGCATGCTGCGTT
# B5: 38 bp hemimethylated duplex (dsDNA)
# DNA 1: B4 DNA 1
# DNA 2: B4 DNA 2
# modifications: 5mC at positions 5, 14, 23 and 32 of strand 1; complement unmethylated
# How the values were obtained:
# ZMET2 [1] = target: T1, ZMET2; assay: DNA methyltransferase assay on unmethylated or hemimethylated 38 bp duplexed DNA; assay type: biochemical; conditions: 300 nM 38 bp duplex; single-turnover, saturating ZMET2; no peptide; n=2
# [2] = target: H3Kc9me3 601 dinucleosome with 20 bp DNA linker (Xenopus laevis); assay: negative stain electron microscopy
# [3] = Size-exclusion chromatography coupled to multi angle light scattering; assay type: physicochemical; conditions: 20 mM Tris-HCl pH 8.0, 150 mM NaCl, 1 mM DTT; Figure S1E
# Summary of the method: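 Recombinant ZMET2 was expressed with 0.2 mM IPTG at 20°C for 16–18 h, then purified by imidazole elution, TEV cleavage, Q anion exchange and Superdex 200 gel filtration. Samples were filtered and injected onto an S 050 size-exclusion column equilibrated overnight in MALS buffer. Molar mass was read by inline multi-angle light scattering with refractive index detection.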
# [4] = FP binding of ZMET2 mutants to H3K9me2 tail peptides; conditions: in words; fluorescence polarization; n=2
# H3Kc9me3 mononucleosomes = assay: FP binding of ZMET2 mutants to H3Kc9me3 mononucleosomes; parameters: species or system Xenopus laevis
# naked 157 bp DNA = assay type: biochemical; conditions: in words, H3K9me0/2 peptides in trans, Figure S4E
# ZMET2 [5] = target: ZMET2 (Zea mays, UniProt Q9AXT8 1-912); assay: fluorescence polarization
molecule,measurement,setting,value
"unmethylated: AACGCAGCATGCGCTGCTAGC GCAGCTAGCGCTGCATG (DNA AACGCAGCATGCGCTGCTAGCGCAGCTAGCGCTGCATG; DNA, backbone not given here)","rate constant, 38 bp duplexed DNA without peptide",ZMET2 [1],5.3E-5 (±1.1E-5) min^−1
full-length recombinant ZMET2 (wild type) (from UniProt Q9AXT8 1-912) (enzyme),stoichiometry N (ZMET2 per dinucleosome),[2],1
B1,oligomeric state by molar mass measurement,[3],monomer
B2,binding to H3K9me2 peptides relative to wild type ZMET2,[4],"did not show a defect, showing instead modestly tighter binding"
same,affinity for H3Kc9me3 nucleosomes relative to wild type ZMET2,"H3Kc9me3 mononucleosomes; in words, n=4",modestly tighter affinity for H3Kc9me3 nucleosomes
B3,binding to H3K9me2 peptides relative to wild type ZMET2,[4],significantly decreased compared to wild type ZMET2
same,fold decrease in affinity for H3Kc9me3 nucleosomes vs wild type ZMET2,"H3Kc9me3 mononucleosomes; fluorescence polarization, n=2",4 fold
same,"rate constant relative to wild type ZMET2, naked DNA",naked 157 bp DNA,comparable to wild type ZMET2
B4,binding signal,ZMET2 [5],32 fold tighter than without H3K9me2
B5,binding signal,ZMET2 [5],36 fold tighter than without H3K9me2
